Test results as given in ChEMBL document CHEMBL2040765, “Synthesis and anticancer activity of a series of norcantharidin analogues” (2012).

Legend:
Format in all cases: functional
[1] = Growth inhibition of human BE(2)-C cells at 100 uM after 72 hrs y MTT assay; details: for inhibition of growth at 100 µM: Homo sapiens, BE(2)-C, 72 h, read-out: GI
Outline: (§1)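 Log-phase cells in supplemented DMEM (10% FBS, 4 mM glutamine, antibiotics; 37 °C, 5% CO2) were plated in duplicate at 2500–4000 cells/well. Compound was added 24 h later at a fixed 100 µM, from 40 mM DMSO stocks. After 72 h, MTT absorbance was read at 540 nm and expressed as percent growth inhibition; 100% means total inhibition.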

SW480 = experiment: Growth inhibition of human SW480 cells at 100 uM after 72 hrs y MTT assay; details: for inhibition of growth at 100 µM: Homo sapiens, SW480, 72 h, read-out: GI; outline: as §1
HT-29 = experiment: Growth inhibition of human HT-29 cells at 100 uM after 72 hrs y MTT assay; details: for inhibition of growth at 100 µM: Homo sapiens, HT-29, 72 h, read-out: GI; outline: as §1
[2] = Growth inhibition of human SJ-G2 cells at 100 uM after 72 hrs y MTT assay; details: for inhibition of growth at 100 µM: Homo sapiens, SJ-G2, 72 h, read-out: GI; outline: as §1
A2780 = experiment: Growth inhibition of human A2780 cells at 100 uM after 72 hrs y MTT assay; details: for inhibition of growth at 100 µM: Homo sapiens, A2780, 72 h, read-out: GI; outline: as §1
NCI-H460 = experiment: Growth inhibition of human H460 cells at 100 uM after 72 hrs y MTT assay; outline: as §1
DU-145 = experiment: Growth inhibition of human DU145 cells at 100 uM after 72 hrs y MTT assay; details: for inhibition of growth at 100 µM: Homo sapiens, DU-145, 72 h, read-out: GI; outline: as §1
MCF7 = experiment: Growth inhibition of human MCF7 cells at 100 uM after 72 hrs y MTT assay; details: for inhibition of growth at 100 µM: Homo sapiens, MCF7, 72 h, read-out: GI; outline: as §1
A-431 = experiment: Growth inhibition of human A431 cells at 100 uM after 72 hrs y MTT assay; outline: as §1

O=C1O[C@H](OCC2CO2)[C@@H]2[C@H]1[C@H]1CC[C@@H]2O1 (stereo in doubt; 20)
inhibition of growth at 100 µM [1]: 42% | inhibition of growth at 100 µM (SW480): 16% | inhibition of growth at 100 µM (HT-29): 52% | inhibition of growth at 100 µM [2]: 59% | growth inhibition (GI) (A2780): 83% | growth inhibition (GI) (NCI-H460): 7% | growth inhibition (GI) (DU-145): 21% | inhibition of growth at 100 µM (MCF7): 43% | growth inhibition (GI) (A-431): 18%

O=C1O[C@@H](OCC2CO2)[C@@H]2[C@H]1[C@H]1CC[C@@H]2O1 (stereo in doubt; 21)
growth inhibition (GI) [1]: 35% | growth inhibition (GI) (SW480): 23% | growth inhibition (GI) (HT-29): 68% | growth inhibition (GI) [2]: 73% | inhibition of growth at 100 µM (A2780): 42% | inhibition of growth at 100 µM (NCI-H460; Homo sapiens, NCI-H460, 72 h, read-out: GI): 7% | inhibition of growth at 100 µM (DU-145): 25% | growth inhibition (GI) (MCF7): 33% | inhibition of growth at 100 µM (A-431; Homo sapiens, A-431, 72 h, read-out: GI): 22%

CC1OC1CO[C@H]1OC(=O)[C@H]2[C@@H]1[C@@H]1CC[C@H]2O1 (stereo in doubt; 23)
growth inhibition (GI) [1]: 54% | growth inhibition (GI) (SW480): 41% | growth inhibition (GI) (HT-29): 75% | growth inhibition (GI) [2]: 88% | inhibition of growth at 100 µM (A2780): 55% | growth inhibition (GI) (NCI-H460): 24% | inhibition of growth at 100 µM (DU-145): 37% | growth inhibition (GI) (MCF7): 61% | growth inhibition (GI) (A-431): 35%

CC1OC1CO[C@H]1OC(=O)[C@H]2[C@@H]1[C@@H]1CC[C@H]2O1 (stereo in doubt; 24)
inhibition of growth at 100 µM [1]: 53% | inhibition of growth at 100 µM (SW480): 37% | inhibition of growth at 100 µM (HT-29): 68% | inhibition of growth at 100 µM [2]: 79% | growth inhibition (GI) (A2780): 58% | growth inhibition (GI) (NCI-H460): 9% | growth inhibition (GI) (DU-145): 20% | inhibition of growth at 100 µM (MCF7): 46% | growth inhibition (GI) (A-431): 17%
